Test results: ChEMBL document CHEMBL1122760, “Synthesis and biological properties of some cyclic phosphotriesters derived from 2'-deoxy-5-fluorouridine” (1984)
Converted amounts (≈) assume the structure as drawn.

Key:
L1210 [1] = assay: Dose inhibiting L1210/0 murine leukemia cell proliferation by 50% in presence of 5 ug/mL of dThd.; assay type: functional; details: Mus musculus, read-out: ID50 (the source's name)
L1210 [2] = assay: Dose inhibiting L1210/Br-dUrd murine leukemia cell proliferation by 50%; assay type: functional; details: Mus musculus, read-out: ID50 (the source's name)
Summary of the method: (§1)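 L1210 cells (5×10^4 per well) grown in Eagle's MEM with 10% inactivated fetal calf serum, 2 mM L-glutamine, 0.075% NaHCO3, then exposed to varying test compound concentrations for 48 h at 37 °C in humidified CO2 atmosphere; growth linear over this period. Cells counted by Coulter counter; ID50 = concentration reducing living cell number by 50%.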

L1210 [3] = assay: Dose inhibiting L1210/0 murine leukemia cell proliferation by 50% in presence of 125 ug/mL of dUrd.; assay type: functional; details: Mus musculus, read-out: ID50 (the source's name)
L1210 [4] = assay: Dose inhibiting L1210/0 murine leukemia cell proliferation by 50%; assay type: functional; details: Mus musculus, read-out: ID50 (the source's name); summary of the method: as §1
[5] = Ki/Km values of L1210/0 dTMP synthase for the compound was determined.
[6] = Ratio of ID50 upon addition of dThd to the ID50 upon addition of dUrd against the L1210/0 cell proliferation.; assay type: functional
[7] = Ratio of ID50 for L1210/0 cell growth and ID50 for L1210/BdUrd cell growth.; assay type: functional
L1210 [8] = assay: Dose inhibiting L1210/0 murine leukemia cell proliferation by 50% in presence of 500 ug/mL of dCyd.; assay type: functional; details: Mus musculus, read-out: ID50 (the source's name)

IC50 (L1210 [1]) [µg/mL]	IC50 (L1210 [2]) [µg/mL]	IC50 (L1210 [3]) [µg/mL]	IC50 (L1210 [4]) [ng/mL]	Ratio [5]	IC50 (L1210 [8]) [µg/mL]	SMILES	Ratio [6]	Ratio [7]
> 100	2.43 (≈ 7.45 µM)	0.044	2 (≈ 0.00613 µM)	0.0099	–	O=c1[nH]c(=O)n([C@H]2C[C@H](O)[C@@H](COP(=O)(O)O)O2)cc1F [5-FLUORODEOXYURIDYLATE]	>2273	1215
> 1000	165 (≈ 432 µM)	3.87	320 (≈ 0.837 µM)	> 60	2.04	O=c1[nH]c(=O)n([C@H]2C[C@H](O)[C@@H](COP3(=O)OCC(O)CO3)O2)cc1F (stereo partly drawn)	>258	516
> 100	197 (≈ 538 µM)	13.2	275 (≈ 0.751 µM)	> 110	1.38	O=c1[nH]c(=O)n([C@H]2C[C@H](O)[C@@H](COP3(=O)OCCCO3)O2)cc1F	>7.58	716

SMILES	IC50 (L1210 [1]) [µg/mL]	IC50 (L1210 [2]) [µg/mL]	IC50 (L1210 [3]) [µg/mL]	IC50 (L1210 [4]) [ng/mL]	Ratio [5]	IC50 (L1210 [8]) [µg/mL]	Ratio [6]	Ratio [7]
O=c1[nH]c(=O)n([C@H]2C[C@H](O)[C@@H](CO)O2)cc1F [FLOXURIDINE]	34	1.75 (≈ 7.11 µM)	0.02	1 (≈ 0.00406 µM)	66.5	–	1700	1750
O=c1[nH]c(=O)n([C@H]2C[C@H](O)[C@@H](COP3(=O)OCC(F)(F)CO3)O2)cc1F	270	2.42 (≈ 6.02 µM)	0.048	3 (≈ 0.00746 µM)	> 110	0.036	5637	807
